Experimental data published in ChEMBL document CHEMBL1121486, “Synthesis of nitrosourea derivatives of pyridine and piperidine as potential anticancer agents” (1980).
Values joined by “and” are separate entries in the source; they are usually repeats but may differ in a detail not shown here. Equal entries are not always repeated.

Key:
3EM 37 [1] = assay: Compound tested for activity against 3EM 37 mouse ependymoblastoma after single ip injection on day 1 at optimal dose of 100 mg/kg (Dose range 200-12.5); type: functional; conditions: route intraperitoneal
3EM 37 [2] = assay: Compound tested for toxicity against 3EM 37 Mouse Ependymoblastoma after single ip injection on day 1 at optimal dose (OD) of 100 mg/kg on the 5th day after the injection of the compound; (10/10); type: functional; conditions: route intraperitoneal
3EM 37 [3] = assay: Effect of compound on 3EM 37 mouse ependymoblastoma after single ip injection on day 1 recorded as animal weight difference of the treated and the control (T-C) at OD of 100 mg/kg; type: functional; conditions: route intraperitoneal
3EM 37 [4] = assay: Effect of compound on 3EM 37 mouse ependymoblastoma after single ip injection on day 1 recorded as percentage of cured animals at OD of 100 mg/kg; type: functional; conditions: route intraperitoneal
L1210 [5] = assay: Compound tested for activity against mouse leukemia L1210 tumor (Intracerebrally implanted) after single ip injection on day 1 at optimal dose of 100 mg/kg (Dose range 200-12.5); type: functional; conditions: route intraperitoneal
L1210 [6] = assay: Compound tested for activity against mouse leukemia L1210 tumor (Intraperitoneally implanted) after single ip injection on day 1 at optimal dose of 100 mg/kg (Dose range 200-12.5); type: functional; conditions: route intraperitoneal
Outline: (§1)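 L1210 leukaemia implanted intraperitoneally in mice. Compound given over a dose range (mg/kg); optimum dose selected. Survivors for toxicity recorded day 5 post-injection. Measures: T – C body weight difference (g), % T/C, and cures, defined as 30-day survivors.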

L1210 [7] = assay: The effect of compound on mouse leukemia L1210 tumor (Intraperitoneally implanted)after single dose injected intraperitoneally on day 1 […] at OD of 100 mg/kg; type: functional; conditions: route intraperitoneal
L1210 [8] = assay: Compound tested for toxicity against mouse leukemia L1210 tumor (Intracerebrally implanted) after single ip injection on day 1 at optimal dose (OD) of 100 mg/kg on the 5th day after the injection of the compound; (6/6); type: functional; conditions: route intraperitoneal
L1210 [9] = assay: Compound tested for toxicity against mouse leukemia L1210 tumor (Intraperitoneally implanted) after single ip injection on day 1 at optimal dose (OD) of 100 mg/kg on the 5th day after the injection of the compound; (6/6); type: functional; conditions: route intraperitoneal
[10] = test system: Lewis lung carcinoma cell line; assay: Effect of compound on Lewis Lung carcinoma after single dose injected intraperitoneally on day 1 recorded as animal weight difference of the treated and the control (T-C) at OD of 64 mg/kg; type: functional, Mus musculus; conditions: route intraperitoneal
Mus musculus [11] = assay: Compound tested for the effect on total white blood cell count and reported as percentage change from control on day 7 at 53 mg/kg (ip); type: functional
Outline: (§2)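 Total white blood cell count in mice. Treatment was intraperitoneal at the listed mg/kg doses, 10 mice per group. Counts were taken on days 3, 5 and 7 and expressed as % change from control, with the control being each group's predose value. Significance was taken at p ≤ 0.05.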

Mus musculus [12] = assay: Compound tested for the effect on total white blood cell count and reported as percentage change from control on day 5 at 53 mg/kg (ip); type: functional; outline: as §2
Mus musculus [13] = assay: Compound tested for the effect on total white blood cell count and reported as percentage change from control on day 7 at 106 mg/kg (ip); type: functional; outline: as §2
Mus musculus [14] = assay: Compound tested for the effect on total white blood cell count and reported as percentage change from control on day 7 at 13.25 mg/kg (ip); type: functional; outline: as §2
Mus musculus [15] = assay: Compound tested for the effect on total white blood cell count and reported as percentage change from control on day 3 at 106 mg/kg (ip); type: functional; outline: as §2
Mus musculus [16] = assay: Compound tested for the effect on total white blood cell count and reported as percentage change from control on day 3 at 13.25 mg/kg (ip); type: functional; outline: as §2
Mus musculus [17] = assay: Compound tested for the effect on total white blood cell count and reported as percentage change from control on day 3 at 26.5 mg/kg (ip); type: functional; outline: as §2
Mus musculus [18] = assay: Compound tested for the effect on total white blood cell count and reported as percentage change from control on day 3 at 53 mg/kg (ip); type: functional; outline: as §2
Mus musculus [19] = assay: Compound tested for the effect on total white blood cell count and reported as percentage change from control on day 5 at 106 mg/kg (ip); type: functional; outline: as §2
Mus musculus [20] = assay: Compound tested for the effect on total white blood cell count and reported as percentage change from control on day 5 at 13.25 mg/kg (ip); type: functional; outline: as §2
P388 [21] = assay: Compound tested for toxicity against mouse P388 cell (Intraperitoneally implanted) after single ip injection on day 1 at optimal dose (OD) of 100 mg/kg on the 5th day after the injection of the compound; (6/6); type: functional; conditions: route intraperitoneal
P388 [22] = assay: Effect of compound on P388 cell after single ip injection on day 1 recorded as animal weight difference of the treated and the control (T-C) at OD of 100 mg/kg; type: functional, Mus musculus; conditions: route intraperitoneal
Outline: (§3)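 Mice bore intraperitoneally implanted P-388 leukaemia and were dosed across a mg/kg range, with an optimum dose picked. Toxicity survivors were scored on day 5 after injection. Outcomes were T – C animal weight difference (g) and % T/C. A cure was a 30-day survivor.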

P388 [23] = assay: The effect of compound on P388 cell after single dose injected intraperitoneally on day 1 […] at OD of 100 mg/kg; type: functional, Mus musculus; conditions: route intraperitoneal; outline: as §3
P388 [24] = assay: Compound tested for activity against mouse leukemia L1210 tumor (Intraperitoneally implanted) after single ip injection on day 1 at optimal dose of 100 mg/kg (Dose range 200-6.25); type: functional; conditions: route intraperitoneal; outline: as §1
[25] = test system: Lewis lung carcinoma cell line; assay: Compound tested for activity against Lewis lung carcinoma after single ip injection on day 1 at optimal dose of 64 mg/kg (Dose range 64-2); conditions: route intraperitoneal
[26] = test system: Lewis lung carcinoma cell line; assay: Effect of compound on Lewis Lung carcinoma after single dose injected intraperitoneally on day 1 recorded as percentage of cured animals at OD of 64 mg/kg; conditions: Mus musculus, route intraperitoneal
L1210 [27] = assay: Compound tested for activity against mouse leukemia L1210 tumor (Intraperitoneally implanted) after single ip injection on day 1 at optimal dose of 100 mg/kg (Dose range 100-6.25); type: functional; conditions: route intraperitoneal; outline: as §1
L1210 [28] = assay: Effect of compound on mouse leukemia L1210 tumor (Intraperitoneally implanted) after single dose injected intraperitoneally on day 1 recorded as animal weight difference of the treated and the control (T-C) at OD of 100 mg/kg; type: functional; conditions: route intraperitoneal; outline: as §1
L1210 [29] = assay: The effect of compound on mouse leukemia L1210 tumor (Intracerebrally implanted) after single dose injected intraperitoneally on day 1 […] at OD of 100 mg/kg; type: functional; conditions: route intraperitoneal
[30] = test system: Lewis lung carcinoma cell line; assay: Effect of compound on Lewis Lung carcinoma after single ip injection on day 1 recorded as animal weight difference of the treated and the control (T-C) at OD of 64-2 mg/kg; type: functional, Mus musculus
Mus musculus [31] = assay: Compound tested for the effect on total white blood cell count and reported as percentage change from control on day 7 at 75 mg/kg (ip); type: functional; outline: as §2
Mus musculus [32] = assay: Compound tested for the effect on total white blood cell count and reported as percentage change from control on day 7 at 8.38 mg/kg (ip); type: functional; outline: as §2
Mus musculus [33] = assay: Compound tested for the effect on total white blood cell count and reported as percentage change from control on day 5 at 75 mg/kg (ip); type: functional; outline: as §2
Mus musculus [34] = assay: Compound tested for the effect on total white blood cell count and reported as percentage change from control on day 5 at 8.38 mg/kg (ip); type: functional; outline: as §2
Mus musculus [35] = assay: Compound tested for the effect on total white blood cell count and reported as percentage change from control on day 7 at 18.75 mg/kg (ip); type: functional; outline: as §2
Mus musculus [36] = assay: Compound tested for the effect on total white blood cell count and reported as percentage change from control on day 7 at 37.5 mg/kg (ip); type: functional; outline: as §2
Mus musculus [37] = assay: Compound tested for the effect on total white blood cell count and reported as percentage change from control on day 3 at 18.75 mg/kg (ip); type: functional; outline: as §2
Mus musculus [38] = assay: Compound tested for the effect on total white blood cell count and reported as percentage change from control on day 3 at 37.5 mg/kg (ip); type: functional; outline: as §2
Mus musculus [39] = assay: Compound tested for the effect on total white blood cell count and reported as percentage change from control on day 3 at 75 mg/kg (ip); type: functional; outline: as §2
Mus musculus [40] = assay: Compound tested for the effect on total white blood cell count and reported as percentage change from control on day 3 at 8.38 mg/kg (ip); type: functional; outline: as §2
Mus musculus [41] = assay: Compound tested for the effect on total white blood cell count and reported as percentage change from control on day 5 at 18.75 mg/kg (ip); type: functional; outline: as §2
Mus musculus [42] = assay: Compound tested for the effect on total white blood cell count and reported as percentage change from control on day 5 at 37.5 mg/kg (ip); type: functional; outline: as §2
[43] = test system: 3EM 37 ependymoblastoma (Mus musculus); assay: Compound tested for activity against 3EM 37 mouse ependymoblastoma after single ip injection on day 1 at optimal dose of 100 mg/kg (Dose range 200-12.5); conditions: route intraperitoneal
[44] = test system: Lewis lung carcinoma cell line; assay: Effect of compound on Lewis Lung carcinoma after single dose injected intraperitoneally on day 1 recorded as percentage of cured animals at OD of 64 mg/kg; conditions: Mus musculus, route intraperitoneal; remark: listed apart in the source
3EM 37 [45] = assay: Compound tested for toxicity against 3EM 37 mouse ependymoblastoma after single ip injection on day 1 at optimal dose (OD) of 100 mg/kg on the 5th day after the injection of the compound; (10/10); conditions: route intraperitoneal

O=C(O)/C=C\C(=O)O.O=NN(CCCl)C(=O)NC1CCN(Cc2ccccc2)CC1
Optimal dose (3EM 37 [1]): 100 mg/kg
Survival (3EM 37 [2]): 10
T-C (3EM 37 [3]): -1.2 g
T/C (3EM 37 [4]): 242%
Optimal dose (L1210 [5]): 100 mg/kg
Optimal dose (L1210 [6]): 100 mg/kg
T/C (L1210 [7]; 100 mg/kg): 379% and 151%
Survival (L1210 [8]): 6
Survival (L1210 [9]): 6
T-C [10]: -2.9 g
Change (Mus musculus [11]): 14% and 7%
Change (Mus musculus [12]): -5% and 5%
Change (Mus musculus [13]): 1%
Change (Mus musculus [14]): 8%
Change (Mus musculus [15]): -67%
Change (Mus musculus [16]): 3%
Change (Mus musculus [17]): 12%
Change (Mus musculus [18]): -22%
Change (Mus musculus [19]): -35%
Change (Mus musculus [20]): 18%
Survival (P388 [21]): 6
T-C (P388 [22]): -4.5 g
T/C (P388 [23]): 361%
Optimal dose (P388 [24]): 100 mg/kg
Optimal dose [25]: 64 mg/kg
T/C [26]: >353%

O=C(O)/C=C\C(=O)O.O=NN(CCCl)C(=O)NC1CCCN(Cc2ccccc2)C1 (stereo unspecified)
T/C (3EM 37 [4]): 223%
Optimal dose (L1210 [5]): 100 mg/kg
Optimal dose (L1210 [27]): 100 mg/kg
T-C (L1210 [28]): -5 g
T/C (L1210 [29]): 192%
T/C (L1210 [7]): 340%
Survival (L1210 [8]): 6
Survival (L1210 [9]): 6
Optimal dose [30]: 64 mg/kg
T-C [10]: -3.7 g
Change (Mus musculus [31]): 11%
Change (Mus musculus [32]): 23%
Change (Mus musculus [33]): -45%
Change (Mus musculus [34]): 15%
Change (Mus musculus [35]): 40%
Change (Mus musculus [36]): 60%
Change (Mus musculus [37]): -26%
Change (Mus musculus [38]): -20%
Change (Mus musculus [39]): -63%
Change (Mus musculus [40]): -19%
Change (Mus musculus [41]): -5%
Change (Mus musculus [42]): 16%
Optimal dose [43]: 100 mg/kg
T/C [44]: 259%
Survival (3EM 37 [45]): 10
